Experimental data published in ChEMBL document CHEMBL3085651, “Anti-cancer evaluation of carboxamides of furano-sesquiterpene carboxylic acids from the soft coral Sinularia kavarattiensis” (Bioorg Med Chem Lett, 2013).

Legend:
Phospholipase A2 = target: T1, Phospholipase A2 (Apis mellifera, UniProt P00630); test: Inhibition of bee venom phospholipase A2
T1 sequence (P00630 whole entry): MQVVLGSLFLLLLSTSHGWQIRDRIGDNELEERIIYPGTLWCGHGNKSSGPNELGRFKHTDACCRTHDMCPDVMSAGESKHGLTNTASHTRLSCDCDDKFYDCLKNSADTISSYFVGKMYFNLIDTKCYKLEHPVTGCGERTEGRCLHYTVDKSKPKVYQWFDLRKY

THP-1 = test: Cytotoxicity against human THP1 cells assessed as cell viability after 48 hrs by MTT assay; format: functional, cell-based; settings: THP-1, 48 h
In short: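 THP-1 cells cultured in RPMI-1640 containing 2-mercaptoethanol and 10% FBS, humidified 5% CO2, 37 °C. They were seeded at 1 × 10^4 cells per well in 96-well plates and incubated with graded compound concentrations for 48 h. MTT was added for the final 1 h, and formazan was dissolved in DMSO for absorbance reading. IC50 is mean ± SD of three independent experiments.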

MCF7 = test: Cytotoxicity against human MCF7 cells assessed as cell viability after 48 hrs by MTT assay; format: functional, cell-based; settings: MCF7, 48 h
In short: (§1)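 DU145 and MCF-7 cells grown in MEM with non-essential amino acids, 1 mM sodium pyruvate, […] bovine insulin and 10% FBS at 37 °C, 5% CO2. Cells were seeded at 1 × 10^4 per well in 96-well plates and treated at varied concentrations for 48 h. MTT reduction was measured over 1 h, with DMSO-solubilized formazan read by absorbance. IC50 is mean ± SD, n = 3 independent experiments.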

HeLa = test: Cytotoxicity against human HeLa cells assessed as cell viability after 48 hrs by MTT assay; format: functional, cell-based
In short: (§2)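 A549 and HeLa cells grown in DMEM with non-essential amino acids and 10% FBS at 37 °C, 5% CO2. Subconfluent cells were trypsinized, plated at 1 × 10^4 cells per well in 96-well plates, and exposed to a range of concentrations for 48 h. MTT was added for 1 h, and formazan was dissolved in DMSO and read by absorbance. IC50 is mean ± SD of three independent experiments.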

A549 = test: Cytotoxicity against human A549 cells assessed as cell viability after 48 hrs by MTT assay; format: functional, cell-based; settings: A549, 48 h; in short: as §2
DU-145 = test: Cytotoxicity against human DU145 cells assessed as cell viability after 48 hrs by MTT assay; format: functional, cell-based; settings: DU-145, 48 h; in short: as §1

Structure (SMILES) | IC50 (Phospholipase A2) [µM] | IC50 (THP-1) [µM] | IC50 (MCF7) [µM] | IC50 (HeLa) [µM] | IC50 (A549) [µM] | IC50 (DU-145) [µM]
C=C/C(C)=C\CC/C(C)=C/c1cc(C(=O)O)co1 | 500 | 56.6 | 61.9 | 81 | 89.3 | 60.1
C=C/C(C)=C\CC/C(C)=C/c1cc(C(=O)N2CCN(C)CC2)co1 |  | 20.8 | 27.9 | 30.5 | 23.6 | 24.1
C=C/C(C)=C/CC/C(C)=C/c1cc(C(=O)O)co1 |  | 39.8 | 74.5 | 80.4 | 89.7 | 38.9
C=C/C(C)=C\CC/C(C)=C/c1cc(C(=O)Nc2ccc(C)cc2)co1 |  | 60.4 | 65.3 | 59.5 | 63.2 | 56.5
C=C/C(C)=C\CC/C(C)=C/c1cc(C(=O)N2CCN(C(c3ccccc3)c3ccccc3)CC2)co1 |  | 17.8 | 26.7 | 28.5 | 24.6 | 16.8
C=C/C(C)=C\CC/C(C)=C/c1cc(C(=O)N2CCN(CC)CC2)co1 |  | 26.5 | 30.3 | 35.9 | 27.9 | 20.4
C=C/C(C)=C\CC/C(C)=C/c1cc(C(=O)N2CCN(Cc3ccccc3)CC2)co1 |  | 50.9 | 53.7 | 59.4 | 50.7 | 45.3
C=C/C(C)=C\CC/C(C)=C/c1cc(C(=O)OC)co1 |  | 51.4 | 75.4 | 59.4 | 89.6 | 59.3
C=C/C(C)=C\CC/C(C)=C/c1cc(C(=O)NCCCNC(=O)c2coc(/C=C(\C)CC/C=C(/C)C=C)c2)co1 |  | 59 | 57.7 | 73.4 | 69.7 | 41.3
C=C/C(C)=C/CC/C(C)=C/c1cc(C(=O)OC)co1 |  | 25.8 | 28.9 | 35.5 | 28.6 | 25.1
C=C/C(C)=C\CC/C(C)=C/c1cc(C(=O)N2CCN(c3ccccc3)CC2)co1 |  | 28.6 | 39.8 | 32.1 | 28.3 | 30.3
C=C/C(C)=C\CC/C(C)=C/c1cc(C(=O)N2CCN(Cc3ccc4c(c3)OCO4)CC2)co1 |  | 15.9 | 50.8 | 44.2 | 45.5 | 17.9
